In ChEMBL document CHEMBL1136765, “1,3-dioxolane-based ligands as a novel class of alpha1-adrenoceptor antagonists” (J Med Chem, 2003):

How the values were obtained:
[1] = target: Alpha adrenergic receptor 1A and 1D (Rattus norvegicus) (UniProt P23944+P43140); assay: Selectivity given as ratio of pKb value against Alpha-1D receptor to pKb value against alpha1A receptor in rat; type: functional
[2] = target: T1, Alpha-1D adrenergic receptor (Rattus norvegicus, UniProt P23944); assay: Antagonistic activity against (-)-noradrenaline-induced contraction of rat thoracic aorta (Alpha-1D adrenergic receptor); type: functional, tissue-based; settings: read-out: pA2 (converted)
T1 sequence (P23944 whole entry): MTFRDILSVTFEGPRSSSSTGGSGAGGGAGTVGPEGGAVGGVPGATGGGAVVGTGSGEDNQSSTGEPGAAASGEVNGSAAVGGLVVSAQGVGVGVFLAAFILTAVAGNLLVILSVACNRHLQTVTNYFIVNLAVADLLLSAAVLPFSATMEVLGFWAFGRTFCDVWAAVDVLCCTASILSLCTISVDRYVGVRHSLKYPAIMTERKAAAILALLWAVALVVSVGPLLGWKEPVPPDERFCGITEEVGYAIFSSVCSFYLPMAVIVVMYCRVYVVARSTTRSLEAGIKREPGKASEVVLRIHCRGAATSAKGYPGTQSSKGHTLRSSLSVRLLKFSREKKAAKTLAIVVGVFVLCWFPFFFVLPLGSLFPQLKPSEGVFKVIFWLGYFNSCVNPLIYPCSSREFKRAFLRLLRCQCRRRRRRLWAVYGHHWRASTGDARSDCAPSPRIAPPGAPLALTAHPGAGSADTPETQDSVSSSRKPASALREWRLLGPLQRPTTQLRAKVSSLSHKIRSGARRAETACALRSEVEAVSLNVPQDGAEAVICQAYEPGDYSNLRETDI
Method in brief: (§1)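 Endothelium-denuded rat thoracic aorta strips (denudation confirmed by no 100 µM acetylcholine relaxation after 1 µM noradrenaline) in Tyrode, 1 g tension, ≥2 h equilibration. Cumulative (-)-noradrenaline curves at 1 h intervals; third as control, antagonist 30 min before fourth.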

[3] = target: T2, Alpha-1A adrenergic receptor (Rattus norvegicus) (UniProt P43140); assay: Inhibition of (-)-noradrenaline-induced contraction of rat prostatic vas deferens (alpha1A receptor); type: functional
T2 sequence (whole entry): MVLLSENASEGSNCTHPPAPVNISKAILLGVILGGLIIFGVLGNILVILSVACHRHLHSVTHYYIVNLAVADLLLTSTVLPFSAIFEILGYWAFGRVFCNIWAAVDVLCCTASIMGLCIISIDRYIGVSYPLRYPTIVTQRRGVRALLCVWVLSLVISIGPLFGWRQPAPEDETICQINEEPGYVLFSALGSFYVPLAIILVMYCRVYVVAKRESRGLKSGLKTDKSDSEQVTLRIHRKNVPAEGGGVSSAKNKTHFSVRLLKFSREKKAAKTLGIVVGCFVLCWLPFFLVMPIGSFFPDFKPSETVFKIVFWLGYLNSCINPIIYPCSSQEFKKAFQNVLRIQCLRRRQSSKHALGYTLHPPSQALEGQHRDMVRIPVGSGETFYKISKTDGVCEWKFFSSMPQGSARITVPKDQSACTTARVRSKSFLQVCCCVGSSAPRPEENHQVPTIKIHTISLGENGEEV
Method in brief: (§2)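 Rat prostatic vas deferens portion equilibrated 60 min, washed every 15 min, primed twice with 10 µM noradrenaline, re-equilibrated 60 min; control noradrenaline concentration-response curve, then antagonist 30 min before repeat curve.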

[4] = target: Alpha adrenergic receptor 1A and 1B (Rattus norvegicus) (UniProt P15823+P43140); assay: Selectivity given as ratio of pKb value against alpha1A receptor to pKb value against alpha-1B receptor in rat; type: functional
[5] = target: T3, Alpha-1B adrenergic receptor (Rattus norvegicus) (UniProt P15823); assay: Inhibition of (-)-phenylephrine-induced contraction of rat spleen (Alpha-1B adrenergic receptor ); type: functional, tissue-based
T3 sequence (whole entry): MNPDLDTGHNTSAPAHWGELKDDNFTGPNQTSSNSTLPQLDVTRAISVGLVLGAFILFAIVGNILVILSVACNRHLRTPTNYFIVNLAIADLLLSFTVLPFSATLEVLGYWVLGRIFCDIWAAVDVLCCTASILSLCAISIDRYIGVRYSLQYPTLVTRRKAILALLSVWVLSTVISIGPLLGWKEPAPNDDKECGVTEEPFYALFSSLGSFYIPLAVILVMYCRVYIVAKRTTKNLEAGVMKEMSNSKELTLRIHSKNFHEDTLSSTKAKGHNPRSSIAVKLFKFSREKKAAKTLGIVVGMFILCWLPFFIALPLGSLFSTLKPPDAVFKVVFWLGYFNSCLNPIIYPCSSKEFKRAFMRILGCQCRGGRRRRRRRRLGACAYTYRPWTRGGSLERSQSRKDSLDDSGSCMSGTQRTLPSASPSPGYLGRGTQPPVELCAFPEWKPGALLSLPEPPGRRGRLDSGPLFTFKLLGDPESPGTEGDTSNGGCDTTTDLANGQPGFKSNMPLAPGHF
Method in brief: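 Rat spleen strips in buffer containing 4 µM propranolol to block β-adrenoceptors, 1 g resting tension, 2 h equilibration. Isometric cumulative phenylephrine curves at 30 min intervals; first discarded, second control.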

[6] = Selectivity given as ratio of pKb value against Alpha-1D receptor to pKb value against Alpha-1B receptor in rat; type: functional
[7] = target: T4, Alpha-1D adrenergic receptor (Rattus norvegicus) (UniProt P23944); assay: Inhibition of (-)-noradrenaline-induced contraction of rat thoracic aorta (Alpha-1D adrenergic receptor); type: functional, tissue-based; method in brief: as §1
T4 sequence (whole entry): T1 sequence (P23944 whole entry)

[8] = target: T5, Alpha-1A adrenergic receptor (Rattus norvegicus, UniProt P43140); assay: Antagonistic activity against (-)-noradrenaline-induced contraction of rat prostatic vas deferens (Alpha-1A adrenergic receptor ); type: functional, tissue-based; settings: read-out: pA2 (converted)
T5 sequence (P43140 whole entry): T2 sequence (whole entry)
Method in brief: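 Rat prostatic vas deferens segments equilibrated 60 min, washed every 15 min, primed twice with 10 µM noradrenaline, then re-equilibrated 60 min. Basal noradrenaline concentration-response curve, then repeat after 30 min antagonist equilibration.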

[9] = target: T2, Alpha-1A adrenergic receptor (Rattus norvegicus); assay: Antagonistic activity against (-)-noradrenaline-induced contraction of rat prostatic vas deferens (Alpha-1A adrenergic receptor); type: functional, tissue-based; method in brief: as §2

Kb [8] [nM] | SMILES | Selectivity [1] | Kb [2] [nM] | pKb [3] | Selectivity [4] | pKb [5] | Selectivity [6] | pKb [7] | pKb [9]
– | COc1cccc(OC)c1OCCNCC1CO[C@](C)(c2ccccc2)O1.O=C(O)C(=O)O (some centres undefined) | 12 | 129 | 5.8 | 2 | 5.56 | 21 | – | –
– | COc1ccccc1N1CCN(CCN2C(=O)CC3(CCCC3)CC2=O)CC1 | – | – | – | – | 7.48 | – | 8.4 | –
– | O=C(O)C(=O)O.c1ccc(OCCNCC2COC3(CCCCC3)O2)cc1 (centres undefined) | 19 | – | 5.27 | 0.1 | 6.2 | 2 | 6.54 | –
0.437 | COc1cccc(OC)c1OCCNCC1COc2ccccc2O1 (centres undefined) | – | 2.51 | – | – | – | – | – | –
– | COc1cccc(OC)c1OCCNCC1CO[C@H](c2cccc3ccccc23)O1.O=C(O)C(=O)O (some centres undefined) | > 209 | – | < 5 | < 0.04 | 6.38 | 9 | 7.32 | –
– | COc1cccc(OC)c1OCCNCC1COC(c2ccc3ccccc3c2)O1.O=C(O)C(=O)O (centres undefined) | 7 | – | 5.79 | 5 | 5.12 | 33 | 6.65 | –
– | COc1cccc(OC)c1OCCNCC1CO[C@H](C(c2ccccc2)c2ccccc2)O1.O=C(O)C(=O)O (some centres undefined) | 36 | – | 5.6 | 12 | 5.51 | 44 | 7.15 | –
– | COc1cccc(OC)c1OCCNCC1CO[C@@H](c2cccc3ccccc23)O1.O=C(O)C(=O)O (some centres undefined) | 24 | – | 5.69 | 0.2 | 6.38 | 5 | 7.07 | –
– | O=C(O)C(=O)O.c1ccc(OCCNCC2CO[C@H](c3ccccc3)O2)cc1 (some centres undefined) | 45 | – | 5.44 | 0.1 | 6.3 | 6 | 7.09 | –
– | COc1cccc(OC)c1OCCNCC1CO[C@H](Cc2ccccc2)O1.O=C(O)C(=O)O (some centres undefined) | 0.6 | – | 5.36 | 0.4 | 5.77 | 0.2 | 5.13 | –
– | O=C(O)C(=O)O.c1ccc(OCCNCC2CO[C@@H](c3ccccc3)O2)cc1 (some centres undefined) | 9 | – | 6.01 | 0.4 | 6.4 | 4 | 6.94 | –
– | COc1cccc(OC)c1OCCNCC1CO[C@@](C)(c2ccccc2)O1.O=C(O)C(=O)O (some centres undefined) | 11 | – | 5.74 | 0.6 | 5.93 | 7 | 6.69 | –
– | COc1cccc(OC)c1OCCNCC1CO[C@@H](Cc2ccccc2)O1.O=C(O)C(=O)O (some centres undefined) | 0.2 | – | 6.82 | 23 | 5.45 | 5 | 6 | –
– | COc1cccc(OC)c1OCCNCC1CO[C@H](c2ccccc2)O1.O=C(O)C(=O)O (some centres undefined) | 0.7 | – | – | 8 | 5.7 | 6 | 6.44 | 6.61
– | COc1cccc(OC)c1OCCNCC1COC(c2ccccc2)(c2ccccc2)O1.O=C(O)C(=O)O (centres undefined) | 16 | 117 | 5.73 | 0.7 | 5.89 | 11 | – | –
– | COc1cccc(OC)c1OCCNCC1CO[C@@H](c2ccccc2)O1.O=C(O)C(=O)O (some centres undefined) | 0.7 | – | 6.31 | 1 | 6.19 | 1 | 6.18 | –
– | COc1cccc(OC)c1OCCNCC1CO[C@@H](C(c2ccccc2)c2ccccc2)O1.O=C(O)C(=O)O (some centres undefined) | 1 | – | 6.77 | 21 | 5.44 | 28 | 6.88 | –
